Reference: ChEMBL document CHEMBL1275449, “Potent in vitro antifungal activities of naturally occurring acetylenic acids” (Antimicrob Agents Chemother, 2008)
The source made the active and inactive calls. The calls are words filed in the database; no cut-off is given here.

Key:
Cryptococcus neoformans [1] = test: Antifungal activity against Cryptococcus neoformans ATCC 90113 at 198.1 uM after 72 hrs by CLSI method; assay type: functional, organism-based
Candida albicans [2] = test: Antifungal activity against Candida albicans ATCC 14053 at 198.1 uM after 48 hrs by CLSI method; assay type: functional, organism-based
Nakaseomyces glabratus [3] = test: Antifungal activity against Candida glabrata ATCC 90030 at 198.1 uM after 48 hrs by CLSI method; assay type: functional, organism-based
How it was run: (§1)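 Candida inocula came from 24–72-h SD agar colonies suspended in saline. They were diluted by OD630 standard curve into RPMI 1640 (0.2% dextrose, 0.03% glutamine, 0.165 M MOPS, pH 7.0) to 1.5 × 10³ CFU/ml. Compounds were run as 11 twofold dilutions in 20% DMSO-saline, in duplicate, at 35°C for 48 h, with OD530 read before and after. Percent growth at the top concentration, IC50, MIC, and MFC (SD agar plating) were derived.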

Aspergillus niger = test: Antifungal activity against Aspergillus niger ATCC 16404 at 198.1 uM after 48 hrs by CLSI method; assay type: functional, organism-based
Candida albicans [4] = test: Antifungal activity against Candida albicans ATCC 60193 at 198.1 uM after 48 hrs by CLSI method; assay type: functional, organism-based; how it was run: as §1
[5] = system: Trichophyton mentagrophytes; test: Antifungal activity against Trichophyton mentagrophytes ATCC MYA-4439 at 168.9 uM after 5 days by CLSI method; assay type: functional, organism-based
Candida albicans [6] = test: Antifungal activity against Candida albicans ATCC 14053 at 168.9 uM after 48 hrs by CLSI method; assay type: functional, organism-based
Pichia kudriavzevii [7] = test: Antifungal activity against Candida krusei ATCC 6258 at 168.9 uM after 48 hrs by CLSI method; assay type: functional, organism-based; how it was run: as §1
Cryptococcus neoformans [8] = test: Antifungal activity against Cryptococcus neoformans ATCC 66031 at 168.9 uM after 72 hrs by CLSI method; assay type: functional, organism-based
How it was run: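 SD broth replaced RPMI because growth in RPMI was poor; other CLSI conditions were kept. Inoculum was 1.5 × 10³ CFU/ml from colonies on SD agar, checked by plating. Twofold serial dilutions (11 concentrations) in 20% DMSO-saline were tested in duplicate. OD530 was read before and after incubation at 35°C for 72 h. Percent growth gave IC50; the MIC is the lowest concentration with no detectable growth.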

[9] = system: Trichophyton mentagrophytes; test: Antifungal activity against Trichophyton mentagrophytes ATCC 9533 at 168.9 uM after 5 days by CLSI method; assay type: functional, organism-based
Aspergillus fumigatus [10] = test: Antifungal activity against Aspergillus fumigatus ATCC 90906 at 187.7 uM after 48 hrs by CLSI method; assay type: functional, organism-based
Trichophyton rubrum [11] = test: Antifungal activity against Trichophyton rubrum ATCC MYA-4438 at 187.7 uM after 5 days by CLSI method; assay type: functional, organism-based
Candida albicans [12] = test: Antifungal activity against Candida albicans ATCC 60193 at 187.7 uM after 48 hrs by CLSI method; assay type: functional, organism-based; how it was run: as §1
Candida albicans [13] = test: Antifungal activity against Candida albicans ATCC 14053 at 187.7 uM after 48 hrs by CLSI method; assay type: functional, organism-based
Aspergillus fumigatus [14] = test: Antifungal activity against Aspergillus fumigatus ATCC 204305 at 187.7 uM after 48 hrs by CLSI method; assay type: functional, organism-based
Candida albicans [15] = test: Antifungal activity against Fluconazole resistant Candida albicans isolate 17 at 187.7 uM after 48 hrs by CLSI method; assay type: functional, organism-based
How it was run: (§2)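 Candida in CLSI broth microdilution. Saline colony suspension set to 1.5 × 10³ CFU/ml (final) in MOPS-buffered RPMI 1640, pH 7.0. Test agent given as twofold serial dilutions in 20% DMSO-saline, duplicate wells. 35°C for 48 h. Growth read as OD530 before and after incubation. Percent inhibition scored at the highest test concentration.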

Candida tropicalis = test: Antifungal activity against Candida tropicalis ATCC 750 at 187.7 uM after 48 hrs by CLSI method; assay type: functional, organism-based
How it was run: (§3)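 Yeast suspensions made from 3-5 colonies off 24-72 h SD agar plates in saline. They were diluted by OD630 standard curve in RPMI 1640 (0.2% dextrose, 0.03% glutamine, 0.165 M MOPS, pH 7.0) to 1.5 × 10³ CFU/ml. Twofold dilutions (11 concentrations, 20% DMSO-saline) run in duplicate. OD530 read before and after 35°C, 48 h. Line values are top test concentrations; no-growth endpoints give MIC/MFC.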

Candida albicans [16] = test: Antifungal activity against Candida albicans ATCC 32354 at 187.7 uM after 48 hrs by CLSI method; assay type: functional, organism-based; how it was run: as §1
Aspergillus flavus [17] = test: Antifungal activity against Aspergillus flavus ATCC 204304 at 169.8 uM after 48 hrs by CLSI method; assay type: functional, organism-based
Candida parapsilosis = test: Antifungal activity against Candida parapsilosis ATCC 22019 at 169.8 uM after 48 hrs by CLSI method; assay type: functional, organism-based; how it was run: as §3
Mus musculus = test: Toxicity in mouse up to 34 umol/kg/day, ip for 3 days; assay type: organism-based; settings: in vivo, 72 h
Nakaseomyces glabratus [18] = test: Antifungal activity against Candida glabrata ATCC 90030 at 169.8 uM after 48 hrs by CLSI method; assay type: functional, organism-based; how it was run: as §1
Candida albicans [19] = test: Antifungal activity against Fluconazole resistant Candida albicans isolate 1 at 9.4 uM after 48 hrs by CLSI method; assay type: functional, organism-based; how it was run: as §2
[20] = system: Trichophyton mentagrophytes; test: Antifungal activity against Trichophyton mentagrophytes ATCC MYA-4439 at 9.4 uM after 5 days by CLSI method; assay type: functional, organism-based
How it was run: (§4)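 Trichophyton growth scraped from 1–6-week potato dextrose slants and filtered through Miracloth. Inoculum 2.7 × 10⁴ CFU/ml (final) in 5% Alamar blue-RPMI 1640 buffered with MOPS, pH 7.0. Duplicate twofold dilutions from 20% DMSO-saline. Incubated 35°C for 5 days. Fluorescence read at 544 nm excitation, 590 nm emission. Inhibition assessed at the highest test concentration.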

Aspergillus fumigatus [21] = test: Antifungal activity against Aspergillus fumigatus ATCC 90906 at 9.4 uM after 48 hrs by CLSI method; assay type: functional, organism-based
How it was run: (§5)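 Aspergillus growth on 1–6-week potato dextrose slants scraped and Miracloth-filtered. Inoculum sized by OD630 curve to 2.7 × 10⁴ CFU/ml (final) in 5% Alamar blue-RPMI 1640 (MOPS, pH 7.0). Duplicate twofold dilutions from 20% DMSO-saline. 35°C for 48 h. Fluorescence 544/590 nm read before and after. Percent inhibition taken at the highest test concentration.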

Pichia kudriavzevii [22] = test: Antifungal activity against Candida krusei ATCC 6258 at 9.4 uM after 48 hrs by CLSI method; assay type: functional, organism-based; how it was run: as §2
Trichophyton rubrum [23] = test: Antifungal activity against Trichophyton rubrum ATCC MYA-4438 at 9.4 uM after 5 days by CLSI method; assay type: functional, organism-based; how it was run: as §4
Aspergillus fumigatus [24] = test: Antifungal activity against Aspergillus fumigatus ATCC 204305 at 9.4 uM after 48 hrs by CLSI method; assay type: functional, organism-based; how it was run: as §5
Nakaseomyces glabratus [25] = test: Antifungal activity against Candida glabrata ATCC 90030 at 9.4 uM after 48 hrs by CLSI method; assay type: functional, organism-based; how it was run: as §2
Aspergillus flavus [26] = test: Antifungal activity against Aspergillus flavus ATCC 204304 at 9.4 uM after 48 hrs by CLSI method; assay type: functional, organism-based; how it was run: as §5
[27] = system: Trichophyton mentagrophytes; test: Antifungal activity against Trichophyton mentagrophytes ATCC 9533 at 9.4 uM after 5 days by CLSI method; assay type: functional, organism-based; how it was run: as §4
Candida albicans [28] = test: Antifungal activity against Candida albicans ATCC 200955 at 9.4 uM after 48 hrs by CLSI method; assay type: functional, organism-based; how it was run: as §2

For `CCCCCCCCCC#CCCCCC(=O)O`, the Activity (Cryptococcus neoformans [1]) was “inactive”, the Activity (Candida albicans [2]) was “inactive” and the Activity (Nakaseomyces glabratus [3]) was “inactive”. The Activity (Aspergillus niger) was “inactive” and the Activity (Candida albicans [4]) was “inactive”.

With `CCCCCC#CCC#CCC#CCC#CCCCC(=O)O` the Activity [5] was “inactive”, the Activity (Candida albicans [6]) was “inactive” and the Activity (Pichia kudriavzevii [7]) was “inactive”. The Activity (Cryptococcus neoformans [8]) was “inactive” and the Activity [9] was “inactive”.

In the case of `CCCCCCCCCCC#CCCCCC(=O)O`, the Activity (Aspergillus fumigatus [10]) is reported as “inactive”, the Activity (Trichophyton rubrum [11]) is reported as “inactive” and the Activity (Candida albicans [12]) is reported as “inactive”. The Activity (Candida albicans [13]) was “inactive”, the Activity (Aspergillus fumigatus [14]) was “inactive” and the Activity (Candida albicans [15]) was “inactive”. For the same compound, the Activity (Candida tropicalis) was “inactive” and the Activity (Candida albicans [16]) was “inactive”.

In the case of `CCCCCCCCCCCCC#CCCCCC(=O)O` [6-NONADECYNOIC ACID], the Activity (Aspergillus flavus [17]) is reported as “inactive”, the Activity (Candida parapsilosis) is reported as “inactive” and the Activity (Mus musculus) is reported as “Non-toxic”. For the same compound, the Activity (Nakaseomyces glabratus [18]) was “inactive”.

For `CC(=O)N1CCN(c2ccc(OCC3COC(Cn4ccnc4)(c4ccc(Cl)cc4Cl)O3)cc2)CC1` (configuration not stated) [KETOCONAZOLE], the Activity (Candida albicans [19]) was “inactive”, the Activity [20] was “inactive” and the Activity (Aspergillus fumigatus [21]) was “inactive”. For the same compound, the Activity (Pichia kudriavzevii [22]) was “inactive”, the Activity (Trichophyton rubrum [23]) was “inactive” and the Activity (Aspergillus fumigatus [24]) was “inactive”. The Activity (Nakaseomyces glabratus [25]) was “inactive”, the Activity (Aspergillus flavus [26]) was “inactive” and the Activity [27] was “inactive”. The Activity (Candida albicans [28]) was “inactive”.
